Published values pooled from the literature.
Compare with care: the assays were run in different laboratories.
Target: Mitogen-activated protein kinase 1 (MAPK1, Homo sapiens, UniProt P28482)

SMILES | assay | conditions | remaining binding [%]
C[C@H](c1cccc(C#N)c1)n1cc(Cl)cc(C(N)=O)c1=N | cell-free assay, competition with immobilised ligand | 1 µM | 93
CC1CCCN1c1nccc(-c2cnn3ncccc23)n1 (stereo not shown) | binding | 1 µM | 95
Cn1nc(C(F)(F)F)cc1-c1cnc(N2CCc3cc(S(=O)(=O)Nc4c(F)cc(Cl)cc4F)cc(N4CCCC4=O)c32)nc1 | cell-free assay, competition with immobilised ligand | 1 µM | 100
O=C(c1ccc(Nc2ncc(Cl)c(-c3ccc(Cl)s3)n2)cc1)N1CCC(N2CCCC2)CC1 | binding, competition with immobilised ligand | 1 µM | 100
CN(C)c1nccc(-c2cnn3ncccc23)n1 | binding | 1 µM | 100
C[C@@H]1CN(c2cc(-c3n[nH]c4ccc(OC5(C)CC5)cc34)ncn2)C[C@H](C)O1 | cell-free assay, competition with immobilised ligand | 0.1 µM | 98
c1cncc(-c2cccc(Nc3nccc(NC4CCCCC4)n3)c2)c1 | binding, competition with immobilised ligand | 10 µM | 92
CN(C)c1ncc(F)c(-c2cnn3ncccc23)n1 | binding | 1 µM | 82
CSc1cccnc1N1CCN(Cc2nc3ccccc3[nH]2)CC1 | cell-free assay, competition with immobilised ligand | 1 µM | 93
CCN1CCN(Cc2ccc(C(=O)Nc3ccc(C)c(Oc4ccc5c(c4)CC(=O)N5)c3)cc2C(F)(F)F)CC1 | binding, competition with immobilised ligand | 1 µM | 100
O=C(c1ccc(Nc2nccc(-c3cc4ccccc4s3)n2)cc1)N1CCC(N2CCCC2)CC1 | binding, competition with immobilised ligand | 1 µM | 100
N[C@H]1CCN(c2nccc(-c3cnn4ncccc34)n2)C1 | binding | 1 µM | 100
O=C(NCC1CCOCC1)c1n[nH]cc1NC(=O)c1c(F)cccc1F | binding, competition with immobilised ligand | 1 µM | 87
C[C@@H](c1ccc(-n2cnc3c(N)ncnc32)cc1)N1CCc2nn(C)c(Cc3ccccc3)c2C1=O | binding, competition with immobilised ligand | 0.1 µM | 91
Cc1cnc(Nc2ccc(C(=O)N3CCC(N4CCCC4)CC3)cc2)nc1-c1cc2ccccc2s1 | binding, competition with immobilised ligand | 1 µM | 100
F[C@@H]1CCN(c2nccc(-c3cnn4ncccc34)n2)C1 | binding | 1 µM | 100
CNC(=O)Nc1ccc2c(c1)[C@@]1(CC2)OC(=O)N(CC(=O)N(Cc2ccc(F)cc2)[C@@H](C)C(F)(F)F)C1=O | cell-free assay, competition with immobilised ligand | 1 µM | 91
C[C@H]1CCN(c2nccc(-c3cnn4ncccc34)n2)C1 | binding | 1 µM | 100
CCCOc1ccc([C@@H]2[C@@H](C(=O)O)[C@H](c3ccc4c(c3)OCO4)CN2CC(=O)Nc2c(CC)cccc2CC)cc1 | cell-free assay, competition with immobilised ligand | 1 µM | 100
c1cnn2ncc(-c3ccnc(N4CCC45COC5)n3)c2c1 | binding | 1 µM | 100
COc1cccc(CNC(=O)c2nc3scc(COCc4ccc(C(=O)O)cc4)c3c(=O)[nH]2)c1 | cell-free assay, competition with immobilised ligand | 1 µM | 100
CNC(=O)[C@@H]1CC[C@@H](n2c(-c3ccc4cnccc4c3)nc3ccc(C(=O)NCc4cccc(C(N)=O)c4)cc32)C1 | binding, competition with immobilised ligand | 1 µM | 91
